Experimental data as given in ChEMBL document CHEMBL4725387, “Synthesis and pharmacological evaluation of piperidine (piperazine)-amide substituted derivatives as multi-target antipsychotics” (Bioorg Med Chem Lett, 2020).
Activity calls are given as the source filed them. The rule behind the calls is not given here.

Experiments:
Rattus norvegicus = experiment: Memory enhancement effect in rat assessed as increase in total exploratory time for novel objects at 0.01 mg/kg, po administered 1 hr prior to acquisition trial and measured after 24 hrs by novel object recognition test; type: functional, organism-based; details: time 25.0 hrs
Summary of the method: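 Rat novel object recognition, n = 10. Oral dosing in 30% PEG 400 1 h before the acquisition trial with two identical objects. At 24 h one object was replaced by a novel one and exploration times were scored. Mean ± SEM, post-hoc Student's t-test versus vehicle.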

[1] = molecular target: 5-hydroxytryptamine receptor 2A (Homo sapiens, UniProt P28223); experiment: Binding affinity to 5HT2A receptor (unknown origin)
[2] = AUC (0 to infinity) in rat at 10 mg/kg, po; type: ADME, organism-based; parameters: route oral, time infinity, dose 10 mg/kg; details: in vivo
Summary of the method: (§1)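 Male rats, n = 6 per group, given a single oral dose of 10 mg/kg. PK parameters taken from serum concentration–time profiles: Cmax, Tmax, t1/2, AUC0-t, AUC0-∞, CL/F, F%.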

[3] = Therapeutic index, ratio of ED50 for induction of catalepsy in po dosed mouse to ED50 for antipsychotic activity in po dosed mouse assessed as suppression of apomorphine-induced climbing; type: toxicity, organism-based; details: in vivo, read-out: Ratio ED50
Summary of the method: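 Therapeutic index is the catalepsy ED50 divided by the efficacy ED50 from the apomorphine climbing or MK-801 hyperactivity model. All were oral dosing in mice, vehicle 30% PEG 400.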

[4] = Tmax in rat at 10 mg/kg, po; type: ADME, organism-based; details: in vivo; summary of the method: as §1
[5] = Cmax in rat at 10 mg/kg, po; type: ADME, organism-based; parameters: route oral, dose 10 mg/kg; details: in vivo; summary of the method: as §1
[6] = AUC (0 to t) in rat at 10 mg/kg, po; type: ADME, organism-based; parameters: dose 10 mg/kg; details: in vivo; summary of the method: as §1
D(2) dopamine receptor = D(2) dopamine receptor (Homo sapiens, UniProt P14416); experiment: Binding affinity to D2 receptor (unknown origin)
Summary of the method: (§2)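 Radioligand displacement binding. Ki is the mean ± SEM of three experiments.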

[7] = Half life in rat at 3 mg/kg, iv; type: ADME, organism-based; details: in vivo
Summary of the method: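 Male rats, n = 6 per group, given a single intravenous dose of 3 mg/kg. PK parameters taken from serum concentration–time profiles: t1/2, AUC0-t, AUC0-∞, clearance.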

[8] = molecular target: 5-hydroxytryptamine receptor 6 (Homo sapiens, UniProt P50406); experiment: Binding affinity to 5HT6 receptor (unknown origin); summary of the method: as §2
[9] = Induction of catalepsy in po dosed mouse by vertical grid and elevated bar test; type: organism-based; details: in vivo
Summary of the method: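 Mouse catalepsy scored by vertical grid and elevated bar tests. Oral doses of 1, 5, 15, 45 and 100 mg/kg in 30% PEG 400. ED50 reported with 95% confidence limits.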

Mus musculus [10] = experiment: Antipsychotic activity in po dosed mouse assessed as suppression of apomorphine-induced climbing behaviour; type: functional
Summary of the method: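 Mice climbing induced by apomorphine 1.0 mg/kg sc. Test article given po at 0.01, 0.03, 0.1, 0.3 and 1.0 mg/kg in 30% PEG 400. ED50 reported with 95% confidence limits.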

Mus musculus [11] = experiment: Antipsychotic activity in po dosed mouse assessed as suppression in DOI-induced head twitching response; type: functional
Summary of the method: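 Mouse head twitch induced by DOI 1.0 mg/kg ip. Oral pretreatment at 0.01, 0.03, 0.1, 0.3 and 1.0 mg/kg in 30% PEG 400. ED50 reported with 95% confidence limits.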

[12] = molecular target: Voltage-gated inwardly rectifying potassium channel KCNH2 (Homo sapiens, UniProt Q12809); experiment: Inhibition of human ERG by patch-clamp method
[13] = Apparent oral clearance in rat at 10 mg/kg, po; type: ADME, organism-based; details: in vivo; summary of the method: as §1
[14] = molecular target: T1, 5-hydroxytryptamine receptor 1A (Homo sapiens, UniProt P08908); experiment: Binding affinity to 5HT1A receptor (unknown origin); summary of the method: as §2
T1 sequence (P08908 whole entry): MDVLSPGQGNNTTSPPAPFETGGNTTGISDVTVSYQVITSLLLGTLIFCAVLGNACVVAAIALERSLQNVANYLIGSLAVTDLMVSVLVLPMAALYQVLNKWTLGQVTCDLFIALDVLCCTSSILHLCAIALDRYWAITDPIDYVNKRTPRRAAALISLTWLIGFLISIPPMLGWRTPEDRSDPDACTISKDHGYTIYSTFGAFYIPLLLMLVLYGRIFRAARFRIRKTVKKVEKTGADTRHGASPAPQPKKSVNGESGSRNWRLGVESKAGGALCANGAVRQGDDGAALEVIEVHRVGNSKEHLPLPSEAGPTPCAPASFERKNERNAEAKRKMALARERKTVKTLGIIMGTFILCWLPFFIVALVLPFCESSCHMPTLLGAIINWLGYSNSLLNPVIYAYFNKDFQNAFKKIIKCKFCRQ

[15] = molecular target: T2, Alpha-2A adrenergic receptor (Homo sapiens, UniProt P08913); experiment: Binding affinity to alpha2 adrenergic receptor (unknown origin); summary of the method: as §2
T2 sequence (P08913 whole entry): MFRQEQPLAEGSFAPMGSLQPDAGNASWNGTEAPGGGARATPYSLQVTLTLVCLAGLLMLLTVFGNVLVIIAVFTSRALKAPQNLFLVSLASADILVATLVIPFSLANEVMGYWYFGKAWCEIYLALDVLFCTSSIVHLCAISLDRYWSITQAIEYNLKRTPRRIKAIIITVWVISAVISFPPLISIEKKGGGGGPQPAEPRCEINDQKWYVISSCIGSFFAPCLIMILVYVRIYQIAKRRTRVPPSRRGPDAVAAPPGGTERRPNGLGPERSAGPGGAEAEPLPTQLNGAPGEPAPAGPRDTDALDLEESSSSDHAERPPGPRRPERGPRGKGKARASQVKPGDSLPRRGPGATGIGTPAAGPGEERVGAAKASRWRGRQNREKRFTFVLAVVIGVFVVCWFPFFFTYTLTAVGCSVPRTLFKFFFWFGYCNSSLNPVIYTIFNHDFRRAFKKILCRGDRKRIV

Chain of 5-hydroxytryptamine receptor 2A (P28223 whole entry): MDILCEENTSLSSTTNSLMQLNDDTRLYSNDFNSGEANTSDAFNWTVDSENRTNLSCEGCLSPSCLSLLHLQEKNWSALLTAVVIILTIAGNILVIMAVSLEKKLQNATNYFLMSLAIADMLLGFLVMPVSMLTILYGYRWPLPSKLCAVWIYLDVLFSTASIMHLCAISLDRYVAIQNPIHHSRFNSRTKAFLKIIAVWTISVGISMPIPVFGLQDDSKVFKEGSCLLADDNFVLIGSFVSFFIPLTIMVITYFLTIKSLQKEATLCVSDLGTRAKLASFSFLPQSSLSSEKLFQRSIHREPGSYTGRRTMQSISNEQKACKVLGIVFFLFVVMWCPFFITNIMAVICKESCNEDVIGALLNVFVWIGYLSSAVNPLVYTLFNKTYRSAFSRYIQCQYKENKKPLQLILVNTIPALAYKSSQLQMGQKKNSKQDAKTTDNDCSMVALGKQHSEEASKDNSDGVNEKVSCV
Chain of Voltage-gated inwardly rectifying potassium channel KCNH2 (Q12809 whole entry): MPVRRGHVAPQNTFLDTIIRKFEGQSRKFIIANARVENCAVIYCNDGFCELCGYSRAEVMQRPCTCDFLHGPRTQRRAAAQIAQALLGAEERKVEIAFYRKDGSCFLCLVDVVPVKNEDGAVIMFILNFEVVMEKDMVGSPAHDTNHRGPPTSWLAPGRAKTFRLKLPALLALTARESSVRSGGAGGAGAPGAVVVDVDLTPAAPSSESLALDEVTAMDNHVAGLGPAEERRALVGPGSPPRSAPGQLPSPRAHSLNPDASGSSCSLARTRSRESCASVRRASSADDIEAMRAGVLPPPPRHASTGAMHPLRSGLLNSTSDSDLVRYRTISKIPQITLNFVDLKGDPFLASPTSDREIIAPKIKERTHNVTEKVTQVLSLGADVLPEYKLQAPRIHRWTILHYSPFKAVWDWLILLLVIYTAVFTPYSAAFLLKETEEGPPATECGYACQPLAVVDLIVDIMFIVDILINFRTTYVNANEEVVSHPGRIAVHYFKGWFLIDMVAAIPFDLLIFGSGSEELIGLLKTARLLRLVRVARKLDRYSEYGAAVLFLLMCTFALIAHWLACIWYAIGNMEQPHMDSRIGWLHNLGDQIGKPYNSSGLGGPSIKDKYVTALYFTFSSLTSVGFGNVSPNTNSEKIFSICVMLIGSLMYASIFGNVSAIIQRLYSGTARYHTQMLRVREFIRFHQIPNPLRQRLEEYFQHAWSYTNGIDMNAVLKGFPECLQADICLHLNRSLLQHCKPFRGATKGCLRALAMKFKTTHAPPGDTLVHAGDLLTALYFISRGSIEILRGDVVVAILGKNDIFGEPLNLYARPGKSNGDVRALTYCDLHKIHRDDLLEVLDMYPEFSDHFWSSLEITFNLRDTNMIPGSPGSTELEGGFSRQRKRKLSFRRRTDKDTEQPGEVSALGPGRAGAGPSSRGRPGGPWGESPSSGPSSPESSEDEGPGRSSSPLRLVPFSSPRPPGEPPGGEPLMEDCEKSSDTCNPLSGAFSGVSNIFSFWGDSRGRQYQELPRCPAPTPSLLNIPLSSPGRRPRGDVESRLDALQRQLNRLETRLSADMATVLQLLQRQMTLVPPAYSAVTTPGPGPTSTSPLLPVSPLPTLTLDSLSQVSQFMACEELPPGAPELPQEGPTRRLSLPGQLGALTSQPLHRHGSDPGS
Chain of D(2) dopamine receptor (P14416 whole entry): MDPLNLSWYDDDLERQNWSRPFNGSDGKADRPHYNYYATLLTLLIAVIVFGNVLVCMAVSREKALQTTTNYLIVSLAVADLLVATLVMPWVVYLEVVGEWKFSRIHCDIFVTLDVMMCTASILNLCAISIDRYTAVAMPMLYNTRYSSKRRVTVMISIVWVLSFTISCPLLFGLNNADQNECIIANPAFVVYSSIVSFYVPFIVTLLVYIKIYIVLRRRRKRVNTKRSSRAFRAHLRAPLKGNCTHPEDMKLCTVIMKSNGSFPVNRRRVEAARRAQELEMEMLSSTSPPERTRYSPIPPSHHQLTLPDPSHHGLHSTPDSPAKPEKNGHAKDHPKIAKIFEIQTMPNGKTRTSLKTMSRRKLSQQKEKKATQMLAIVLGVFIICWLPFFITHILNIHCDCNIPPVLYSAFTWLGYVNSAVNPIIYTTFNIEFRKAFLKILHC
Chain of 5-hydroxytryptamine receptor 6 (P50406 whole entry): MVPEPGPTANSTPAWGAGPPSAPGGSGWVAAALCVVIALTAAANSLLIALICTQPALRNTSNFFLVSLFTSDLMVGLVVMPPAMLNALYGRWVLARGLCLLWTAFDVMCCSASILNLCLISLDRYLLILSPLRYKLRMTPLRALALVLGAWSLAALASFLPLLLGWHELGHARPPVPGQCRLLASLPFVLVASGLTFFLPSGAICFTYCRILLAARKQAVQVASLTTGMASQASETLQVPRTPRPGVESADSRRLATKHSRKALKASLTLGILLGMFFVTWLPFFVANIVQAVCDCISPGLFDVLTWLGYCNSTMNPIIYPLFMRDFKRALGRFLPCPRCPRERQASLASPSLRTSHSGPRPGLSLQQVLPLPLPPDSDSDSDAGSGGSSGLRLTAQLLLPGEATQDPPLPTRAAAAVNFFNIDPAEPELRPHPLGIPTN

Ki [1]: 0.0078 µM
AUC [2]: 9.63827 µg·h/mL
Tmax [4]: 7 h
Cmax [5]: 0.745 µg/mL
AUC(0-t) [6]: 9.49 µg·h/mL
Ki (D(2) dopamine receptor): 0.0021 µM
half-life [7]: 3.68 h
Ki [8]: 0.0129 µM
CL/F [13]: 0.173 mL/min
Ki [14]: 0.0035 µM
Ki [15]: 0.0163 µM
Structure (SMILES): CC(=O)Nc1ccc(OCCCN2CCC(c3noc4cc(F)ccc34)CC2)cc1
Activity (Rattus norvegicus): inactive
selectivity ratio [3]: 90
ED50 [9]: 25.2 mg/kg
ED50 (Mus musculus [10]): 0.28 mg/kg
Activity (Mus musculus [11]): Dose-dependent effect
ED50 (Mus musculus [11]): 0.22 mg/kg
IC50 [12]: 2.98 µM
